Screening data as filed in PubChem BioAssay.
The list is not random: actives were taken first. Their share in the collection is about 4.3%.
Yeast growth inh: reduces growth of yeast BB579 in restrictive medium. S. cerevisiae BB579 growth, OD615, 48 h. inhibition, % at 10 µM. 140,000 tested, 0.51% active;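 active means inhibition above a set limit, 3 SD over the mean compound inhibition, cut at about 44% in these data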
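Assay system: S. cerevisiae DeaD strain BB579 yeast. Medium: CSMM-D restrictive synthetic medium containing dextrose (glucose). Times: 4 h cell preincubation, 48 h compound exposure, 30 °C humidified. Signal: OD615 turbidity measurement. Benchmarks: positive control amphotericin B 10 µg/mL.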
Yeast life ext: extends the lifespan of yeast; S. cerevisiae growth with nicotinamide, OD615; deaD strain in restrictive glucose medium; inhibition of the nicotinamide effect, % at 10 µM; 130,000 tested, 0.68% active;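 active means inhibition above a set limit, placed 3 SD over the median of all compounds, cut at about 26% in these data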;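 further: 0% = nicotinamide-treated wells and 100% = cells grown without nicotinamide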
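assay system = DeaD-strain S. cerevisiae | measured by = absorbance at 615 nm | probe or stimulus = nicotinamide 1.5 mM | buffer or medium = CSMM-D glucose medium, restrictive | times = 48 h at 30 °C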
RAM inhibit: blocks the yeast RAM network; inhibition, % at 50 µM; AID 868; 190,000 tested, 1.8% active; S. cerevisiae dse1pr::URA3 reporter, 5-FOA growth OD615, 2 d; analog-sensitive cbk1-as2 kinase mutant strain;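 active means inhibition above a set limit, 3 SD over mean compound inhibition, cut at about 8.4% in these data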;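 further: 0% = DMSO-only wells with no growth and 100% = 10 µM 1-NA-PP1 full growth; inhibition rescues growth on 5-FOA so higher OD means more RAM inhibition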
WT yeast gro inh: growth inhibition of WT yeast, mitochondrial fusion screen. AID 1362. 190,000 tested, 2.1% active. mitochondrial fusion phenotypic screen, WT strain. inhibition, % at 10 µM; in the data active means inhibition above about 58%; tested in S. cerevisiae
* = called active by the depositor.

How did Cc1ccc(S(=O)(=O)n2[nH]c(=O)c(CCO)c2C)cc1 do in these assays?
RAM inhibit: 1.9; WT yeast gro inh: 3.4

Results for O=C(Cc1ccccc1)Nc1c2c(nn1-c1cccc(Cl)c1)CS(=O)(=O)C2 ?
Yeast growth inh: -11.9; Yeast life ext: -3.5; RAM inhibit: 2.3; WT yeast gro inh: 14.8

What do the screens show for `COc1ccccc1NC(=O)c1ccc(NC(=O)COC(=O)C2(C)CC2(Cl)Cl)cc1` (centres undefined)?
Yeast growth inh: -33.8; Yeast life ext: -3.4; RAM inhibit: 4.7; WT yeast gro inh: 34.7

What do the screens show for `Cc1ccc(NC(=O)CC2=NC(=O)C(CC(=O)Nc3ccccc3F)S2)cc1` (centres undefined)?
RAM inhibit: 5.3; WT yeast gro inh: -0.7

What do the screens show for `CC1=NOC2(C1)N(C)c1ccccc1C2(C)C` (centres undefined)?
Yeast growth inh: -39.6; Yeast life ext: -5.5; RAM inhibit: 2.4; WT yeast gro inh: 0.5

Results for Cc1ccc2nc(N/N=C/c3ccccc3F)nc(-c3ccccc3)c2c1 ?
Yeast growth inh: -11.1; Yeast life ext: -4.2; RAM inhibit: -0.9; WT yeast gro inh: 64.1*

How did COc1ccc(CCNC(=S)Nc2ccc(C)cc2C)cc1 do in these assays?
Yeast growth inh: 9.6; Yeast life ext: -2.7; RAM inhibit: -0.4; WT yeast gro inh: 69.0*

Results for COc1ccc(CC(=O)Nc2c3c(nn2-c2cccc(Cl)c2)CS(=O)(=O)C3)cc1 ?
Yeast growth inh: -36.7; Yeast life ext: -0.1; RAM inhibit: 9.2*; WT yeast gro inh: 1.1

Results for O=c1[nH]c2ccccc2nc1C(Cl)c1ccccc1 (centres undefined) ?
Yeast growth inh: -42.1; Yeast life ext: 37.4*; RAM inhibit: -0.6; WT yeast gro inh: -6.7

What do the screens show for `S=c1[nH]nc(COc2ccccc2)n1/N=C/C=C/c1ccccc1`?
Yeast growth inh: -4.0; Yeast life ext: 2.2; RAM inhibit: 3.7; WT yeast gro inh: 70.7*

How did Cc1ccc(Cl)cc1N1CCN(C(CC(C)C)c2nnnn2CC2CCCO2)CC1 (centres undefined) do in these assays?
Yeast growth inh: 0.1; Yeast life ext: -8.3; RAM inhibit: 1.7; WT yeast gro inh: 10.5

Results for Cc1ccccc1NC(=O)N1CCN(C/C=C/c2ccccc2)CC1 ?
RAM inhibit: -0.6; WT yeast gro inh: -3.7

How did CC(=O)[C@H]1[C@@H]2C(=O)N(c3cccc(Cl)c3)C(=O)[C@@H]2[C@H]2c3ccccc3C=CN21 do in these assays?
Yeast growth inh: -47.6; Yeast life ext: -8.6; RAM inhibit: 2.0; WT yeast gro inh: -48.8

Results for Cc1nn(-c2ccc(F)cc2)c2sc(C(=O)O)cc12 ?
Yeast growth inh: 43.1*; Yeast life ext: -8.9; RAM inhibit: 1.3; WT yeast gro inh: 1.8

What do the screens show for `CN(C)/C=C/c1onc(-c2c(Cl)cccc2Cl)c1C#N`?
RAM inhibit: 4.0; WT yeast gro inh: 16.4

How did O=C(CSCc1cnn(-c2ccccc2)c1-n1cccc1)N1CCN(Cc2ccccc2)CC1 do in these assays?
Yeast growth inh: -25.3; Yeast life ext: -3.6; RAM inhibit: 0.5; WT yeast gro inh: 63.0*

What do the screens show for `FC(F)(F)c1nc(N2CCCC2)ncc1-c1nnnn1-c1ccccc1`?
Yeast growth inh: 10.0; Yeast life ext: 0.7; RAM inhibit: 0.3; WT yeast gro inh: 60.1*

How did Cc1c(Br)c([N+](=O)[O-])nn1C(C)C(=O)Nc1c(C)n(C)n(-c2ccccc2)c1=O (centres undefined) do in these assays?
Yeast growth inh: -21.2; Yeast life ext: -1.6; RAM inhibit: 0.1; WT yeast gro inh: 3.5

What do the screens show for `Cc1ccc(CNC(=O)c2oc3ccc(S(=O)(=O)N4CCC5(CC4)OCCO5)cc3c2C)cc1`?
Yeast growth inh: -58.0; Yeast life ext: -4.2; RAM inhibit: 5.1; WT yeast gro inh: 5.4

What do the screens show for `CC(C)c1ccc(NC(=S)NCc2ccc3c(c2)OCO3)cc1`?
RAM inhibit: 5.3; WT yeast gro inh: 67.0*

What do the screens show for `CCc1ccc(OC)c(-c2csc(N)n2)c1`?
RAM inhibit: 0.7; WT yeast gro inh: 58.5*

Results for S=C(NCCc1ccccc1)NC1CCCCCC1 ?
Yeast growth inh: 21.7; Yeast life ext: -7.4; RAM inhibit: -0.8; WT yeast gro inh: 68.2*

Results for CCOC(=O)N1CCC(=NNC(=O)c2ccc(O)cc2)CC1 ?
Yeast growth inh: -27.1; Yeast life ext: 3.8; RAM inhibit: 0.7; WT yeast gro inh: -11.7

How did COC(=O)N/N=C(\C)c1ccc(-n2ccnc2)cc1 do in these assays?
RAM inhibit: 3.7; WT yeast gro inh: -10.0

How did COc1ccc(C(C(=O)NC(C)(C)C)N(C(=O)CNC(=O)c2cccs2)c2ccc(C)cc2)cc1OC (centres undefined) do in these assays?
Yeast growth inh: -14.6; Yeast life ext: -13.6; RAM inhibit: -0.4; WT yeast gro inh: 10.8

Results for Cc1ccc(N=Nc2c(N)nn(-c3ccccc3)c2N)cc1 ?
Yeast growth inh: -14.4; Yeast life ext: -4.3; RAM inhibit: 3.2; WT yeast gro inh: 11.1

How did Fc1ccc(C(CCCn2nnc(-c3cccnc3)n2)c2ccc(F)cc2)cc1 do in these assays?
Yeast growth inh: -29.4; Yeast life ext: 0.7; RAM inhibit: 10.0*; WT yeast gro inh: 61.3*

What do the screens show for `O=C(c1ccc(Cl)cc1)c1oc2ccccc2c1CS(=O)(=O)c1ccccc1`?
Yeast growth inh: -14.9; Yeast life ext: -3.3; RAM inhibit: 1.6; WT yeast gro inh: -4.9

Results for N#C/C(=N\Nc1ccccc1F)c1nc(-c2ccccc2)cs1 ?
RAM inhibit: 9.8*; WT yeast gro inh: 5.8

How did CCc1ccc(OCC(=O)Nc2cccc3c2CCCC3)cc1 do in these assays?
Yeast growth inh: -16.6; Yeast life ext: -1.8; RAM inhibit: 2.8; WT yeast gro inh: 20.6

What do the screens show for `Clc1ccc(-c2nc(N3CCCCC3)nc3ccccc23)cc1`?
Yeast growth inh: -37.1; RAM inhibit: 6.0; WT yeast gro inh: 59.4*

What do the screens show for `CCCc1nn(C)c(C(=O)Nc2cccc(CC)c2)c1Cl`?
Yeast growth inh: -31.2; Yeast life ext: -2.6; RAM inhibit: 0.3; WT yeast gro inh: 32.5

How did C=CCn1c(-c2ccc(OC)cc2)csc1=Nc1c(C)n(C)n(-c2ccccc2)c1=O do in these assays?
Yeast growth inh: -37.8; Yeast life ext: 99.9*; RAM inhibit: 1.9; WT yeast gro inh: 5.8

What do the screens show for `COCCCNC(=O)/C(C#N)=C/c1ccc(OCC(=O)O)c(OC)c1`?
Yeast growth inh: -27.2; Yeast life ext: 0.6; RAM inhibit: 0.9; WT yeast gro inh: 11.2

How did C#CCNC(=O)C1=C[C@H](c2ccc(Br)cc2)C[C@H](OCc2ccc(CO)cc2)O1 do in these assays?
RAM inhibit: 4.8; WT yeast gro inh: 14.1

What do the screens show for `Cc1ccc(NC(=O)N2N=C(c3ccc(F)cc3)CC2c2ccc(F)cc2)cc1` (centres undefined)?
Yeast growth inh: -42.4; Yeast life ext: 1.8; RAM inhibit: 3.4; WT yeast gro inh: 77.4*

How did c1ccc(SSc2ccccc2)cc1 do in these assays?
Yeast growth inh: 3.1; Yeast life ext: 27.9*; RAM inhibit: 1.0; WT yeast gro inh: 29.6

What do the screens show for `COc1ccc(CONS(=O)(=O)c2ccc(NC(C)=O)cc2)cc1Cl`?
Yeast growth inh: -27.7; Yeast life ext: -4.5; RAM inhibit: 0.0

What do the screens show for `CCOC(=O)c1c(C)oc2c1c(C(c1ccccc1)N1CCOCC1)c(O)c1ccccc12` (centres undefined)?
Yeast growth inh: -22.7; Yeast life ext: 23.9; RAM inhibit: 2.7; WT yeast gro inh: 67.2*

Results for Clc1ccc(CSc2nnc(-c3ccccn3)n2Cc2ccco2)c(Cl)c1 ?
Yeast growth inh: -67.8; Yeast life ext: 4.4; RAM inhibit: 1.0; WT yeast gro inh: 59.5*
